Source: ChEMBL document CHEMBL1156668, “Synthesis and antimicrobial activity of novel sulfone-linked bis heterocycles” (2008)
Converted amounts (≈) assume the structure as drawn.

Key:
Type in all cases: functional
Fusarium solani [1] = test: Antifungal activity against Fusarium solani at 100 ug after 48 hrs by agar disc-diffusion method; details: read-out: IZ
In short: (§1)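 Fungal strains from NCIM, Pune, were tested by disc diffusion on nutrient agar. Sterile 6 mm paper discs moistened with the compound solution in DMSO were placed on plates pre-inoculated with each fungus. Plates were incubated at 37 °C, and the inhibition-zone diameter was read after 48 h.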

Fusarium solani [2] = test: Antifungal activity against Fusarium solani at 200 ug after 48 hrs by agar disc-diffusion method; details: read-out: IZ; in short: as §1
Curvularia lunata [3] = test: Antifungal activity against Curvularia lunata at 100 ug after 48 hrs by agar disc-diffusion method; details: read-out: IZ; in short: as §1
Curvularia lunata [4] = test: Antifungal activity against Curvularia lunata at 200 ug after 48 hrs by agar disc-diffusion method; details: read-out: IZ; in short: as §1
Aspergillus niger [5] = test: Antifungal activity against Aspergillus niger at 100 ug after 48 hrs by agar disc-diffusion method; details: read-out: IZ; in short: as §1
Aspergillus niger [6] = test: Antifungal activity against Aspergillus niger at 200 ug after 48 hrs by agar disc-diffusion method; details: read-out: IZ; in short: as §1
Staphylococcus aureus [7] = test: Antibacterial activity against Staphylococcus aureus at 200 ug after 24 hrs by agar disc-diffusion method; details: read-out: IZ
In short: (§2)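 Agar disc diffusion on nutrient agar with bacterial strains from NCIM, Pune. Sterile 6 mm filter-paper discs were wetted with compound in DMSO and placed on plates already inoculated with each organism. Plates were incubated at 37 °C, and the diameter of the growth-inhibition zone was measured after 24 h.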

Bacillus subtilis [8] = test: Antibacterial activity against Bacillus subtilis at 100 ug after 24 hrs by agar disc-diffusion method; details: read-out: IZ; in short: as §2
Bacillus subtilis [9] = test: Antibacterial activity against Bacillus subtilis at 200 ug after 24 hrs by agar disc-diffusion method; details: read-out: IZ; in short: as §2
Escherichia coli [10] = test: Antibacterial activity against Escherichia coli at 100 ug after 24 hrs by agar disc-diffusion method; details: read-out: IZ; in short: as §2
Escherichia coli [11] = test: Antibacterial activity against Escherichia coli at 200 ug after 24 hrs by agar disc-diffusion method; details: read-out: IZ; in short: as §2
Klebsiella pneumoniae [12] = test: Antibacterial activity against Klebsiella pneumoniae at 100 ug after 24 hrs by agar disc-diffusion method; details: read-out: IZ; in short: as §2
Klebsiella pneumoniae [13] = test: Antibacterial activity against Klebsiella pneumoniae at 200 ug after 24 hrs by agar disc-diffusion method; details: read-out: IZ; in short: as §2
Staphylococcus aureus [14] = test: Antibacterial activity against Staphylococcus aureus at 100 ug after 24 hrs by agar disc-diffusion method; details: read-out: IZ; in short: as §2
Fusarium solani [15] = test: Antifungal activity against Fusarium solani after 48 hrs by microdilution susceptibility method
In short: (§3)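 Broth microdilution with fungi from NCIM, Pune. Fungal suspensions were added to wells containing the compound and incubated at 36 °C for 48 h. MIC was recorded as the lowest concentration with no turbidity, that is, no visible growth.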

Curvularia lunata [16] = test: Antifungal activity against Curvularia lunata after 48 hrs by microdilution susceptibility method; in short: as §3
Aspergillus niger [17] = test: Antifungal activity against Aspergillus niger after 48 hrs by microdilution susceptibility method; in short: as §3
Staphylococcus aureus [18] = test: Antibacterial activity against Staphylococcus aureus after 24 hrs by microdilution susceptibility method
In short: (§4)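 Microdilution susceptibility test on bacterial strains from NCIM, Pune. Microorganism suspensions were inoculated into wells containing the compound and incubated at 36 °C for 24 h. MIC was taken as the lowest concentration showing no turbidity, meaning complete inhibition of visible growth.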

Bacillus subtilis [19] = test: Antibacterial activity against Bacillus subtilis after 24 hrs by microdilution susceptibility method; in short: as §4
Escherichia coli [20] = test: Antibacterial activity against Escherichia coli after 24 hrs by microdilution susceptibility method; in short: as §4
Klebsiella pneumoniae [21] = test: Antibacterial activity against Klebsiella pneumoniae after 24 hrs by microdilution susceptibility method; in short: as §4

MIC (Fusarium solani [15]) [µg/mL] | MIC (Curvularia lunata [16]) [µg/mL] | MIC (Aspergillus niger [17]) [µg/mL] | MIC (Staphylococcus aureus [18]) [µg/mL] | MIC (Bacillus subtilis [19]) [µg/mL] | MIC (Escherichia coli [20]) [µg/mL] | Compound | zone of inhibition at 100 µg/disc (Fusarium solani [1]) [mm] | zone of inhibition at 200 µg/disc (Fusarium solani [2]) [mm] | zone of inhibition at 100 µg/disc (Curvularia lunata [3]) [mm] | zone of inhibition at 200 µg/disc (Curvularia lunata [4]) [mm] | zone of inhibition at 100 µg/disc (Aspergillus niger [5]) [mm] | zone of inhibition at 200 µg/disc (Aspergillus niger [6]) [mm] | zone of inhibition at 200 µg/disc (Staphylococcus aureus [7]) [mm] | zone of inhibition at 100 µg/disc (Bacillus subtilis [8]) [mm] | zone of inhibition at 200 µg/disc (Bacillus subtilis [9]) [mm] | zone of inhibition at 100 µg/disc (Escherichia coli [10]) [mm] | zone of inhibition at 200 µg/disc (Escherichia coli [11]) [mm] | zone of inhibition at 100 µg/disc (Klebsiella pneumoniae [12]) [mm] | zone of inhibition at 200 µg/disc (Klebsiella pneumoniae [13]) [mm] | zone of inhibition at 100 µg/disc (Staphylococcus aureus [14]) [mm] | further results
 |  |  |  |  |  | Cc1ccc([C@H]2CNN=C2S(=O)(=O)Cc2nnc(S)n2N)cc1 | 32 | 37 | 34 | 39 | 35 | 38 | 28 | 27 | 29 | 24 | 26 | 22 | 24 | 25 | 
 |  |  |  |  |  | O=S(=O)(Cc1nnc(S)s1)C1=NNC[C@@H]1c1ccccc1 | 22 | 24 | 26 | 29 | 25 | 28 | 21 | 20 | 23 | 15 | 20 | 17 | 20 | 18 | 
 |  |  |  |  |  | Cc1ccc([C@H]2CNN=C2S(=O)(=O)Cc2nnc(S)o2)cc1 | 16 | 20 | 16 | 18 | 17 | 21 | 15 | 13 | 16 | 12 | 14 | 10 | 12 | 12 | 
25 (≈ 67 µM) | 12.5 (≈ 33.5 µM) | 25 (≈ 67 µM) | 12.5 (≈ 33.5 µM) | 12.5 (≈ 33.5 µM) | 50 (≈ 134 µM) | Nn1c(S)nnc1CS(=O)(=O)C1=NNC[C@@H]1c1ccc(Cl)cc1 | 40 | 43 | 39 | 42 | 36 | 40 | 35 | 34 | 36 | 23 | 25 | 26 | 28 | 32 | MIC (Klebsiella pneumoniae [21]): 50 µg/mL (≈ 134 µM)
 |  |  |  |  |  | O=S(=O)(Cc1nnc(S)o1)C1=NNC[C@@H]1c1ccccc1 | 17 | 19 | 17 | 22 | 16 | 21 | 16 | 13 | 15 | 15 | 18 | 14 | 16 | 14 | 
100 (≈ 295 µM) | 100 (≈ 295 µM) | 100 (≈ 295 µM) | 25 (≈ 73.9 µM) | 25 (≈ 73.9 µM) | 50 (≈ 148 µM) | Nn1c(S)nnc1CS(=O)(=O)C1=NNC[C@@H]1c1ccccc1 | 39 | 44 | 37 | 41 | 36 | 39 | 30 | 31 | 33 | 22 | 25 | 21 | 24 | 28 | MIC (Klebsiella pneumoniae [21]): 100 µg/mL (≈ 295 µM)
 |  |  |  |  |  | Cc1ccc([C@H]2CNN=C2S(=O)(=O)Cc2nnc(S)s2)cc1 | 24 | 26 | 20 | 23 | 22 | 24 | 17 | 16 | 19 | 18 | 21 | 16 | 19 | 14 | 
100 (≈ 267 µM) | 100 (≈ 267 µM) | 200 (≈ 533 µM) | 100 (≈ 267 µM) | 200 (≈ 533 µM) | 200 (≈ 533 µM) | O=S(=O)(Cc1nnc(S)s1)C1=NNC[C@@H]1c1ccc(Cl)cc1 | 28 | 31 | 23 | 26 | 26 | 29 | 29 | 28 | 31 | 22 | 27 | 24 | 26 | 25 | MIC (Klebsiella pneumoniae [21]): 200 µg/mL (≈ 533 µM)
 |  |  |  |  |  | O=S(=O)(Cc1nnc(S)o1)C1=NNC[C@@H]1c1ccc(Cl)cc1 | 15 | 18 | 16 | 19 | 14 | 18 | 17 | 15 | 18 | 11 | 13 | 11 | 14 | 13 | 

Compound | MIC (Fusarium solani [15]) [µg/mL] | MIC (Curvularia lunata [16]) [µg/mL] | MIC (Aspergillus niger [17]) [µg/mL] | MIC (Staphylococcus aureus [18]) [µg/mL] | MIC (Bacillus subtilis [19]) [µg/mL] | MIC (Escherichia coli [20]) [µg/mL] | zone of inhibition at 100 µg/disc (Fusarium solani [1]) [mm] | zone of inhibition at 200 µg/disc (Fusarium solani [2]) [mm] | zone of inhibition at 100 µg/disc (Curvularia lunata [3]) [mm] | zone of inhibition at 200 µg/disc (Curvularia lunata [4]) [mm] | zone of inhibition at 100 µg/disc (Aspergillus niger [5]) [mm] | zone of inhibition at 200 µg/disc (Aspergillus niger [6]) [mm] | zone of inhibition at 200 µg/disc (Staphylococcus aureus [7]) [mm] | zone of inhibition at 100 µg/disc (Bacillus subtilis [8]) [mm] | zone of inhibition at 200 µg/disc (Bacillus subtilis [9]) [mm] | zone of inhibition at 100 µg/disc (Escherichia coli [10]) [mm] | zone of inhibition at 200 µg/disc (Escherichia coli [11]) [mm] | zone of inhibition at 100 µg/disc (Klebsiella pneumoniae [12]) [mm] | zone of inhibition at 200 µg/disc (Klebsiella pneumoniae [13]) [mm] | zone of inhibition at 100 µg/disc (Staphylococcus aureus [14]) [mm] | further results
CC(=O)N1CCN(c2ccc(OCC3COC(Cn4ccnc4)(c4ccc(Cl)cc4Cl)O3)cc2)CC1 (stereo not drawn) [KETOCONAZOLE] | 12.5 (≈ 23.5 µM) | 6.25 (≈ 11.8 µM) | 6.25 (≈ 11.8 µM) |  |  |  | 38 | 42 | 41 | 44 | 36 | 39 |  |  |  |  |  |  |  |  | 
O=C(N[C@H](CO)[C@H](O)c1ccc([N+](=O)[O-])cc1)C(Cl)Cl [CHLORAMPHENICOL] |  |  |  | 6.25 (≈ 19.3 µM) | 6.25 (≈ 19.3 µM) | 6.25 (≈ 19.3 µM) |  |  |  |  |  |  | 39 | 38 | 41 | 40 | 44 | 42 | 45 | 35 | MIC (Klebsiella pneumoniae [21]): 12.5 µg/mL (≈ 38.7 µM)
